Source: ChEMBL document CHEMBL1138871, “Synthesis and HIV-integrase strand transfer inhibition activity of 7-hydroxy[1,3]thiazolo[5,4-b]pyridin-5(4H)-ones” (Bioorg Med Chem Lett, 2006)

Test: Inhibition of recombinant HIV integrase strand transfer activity
Parameters: species or system Human immunodeficiency virus
How it was run: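 Recombinant integrase (2 µM) prebound to biotinylated donor DNA (0.66 µM) on streptavidin SPA beads, 5 min 37 °C in 25 mM MOPS pH 7.2, 23 mM NaCl, 10 mM MgCl₂, 10 mM DTT, 10% DMSO. Beads washed and resuspended to 570 nM integrase. Compound (6.7% DMSO final) preincubated 60 min 37 °C. Then [³H] target DNA at 7 nM final added, run 25–45 min 37 °C, EDTA-quenched, read by SPA. Means ± SE.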

SMILES | IC50
COc1ccc(-n2c(=O)c(C(=O)NCc3ccc(F)cc3)c(O)c3ncsc32)cc1 | 1 µM
Cn1c(=O)c(C(=O)NCc2ccc(Cl)cc2)c(O)c2ncsc21 | 2.1 µM
COC(=O)c1c(O)c2ncsc2n(Cc2ccc(OC)cc2)c1=O | 4.2 µM
COC(=O)c1c(O)c2ncsc2n(C)c1=O | > 500 µM
COC(=O)c1c(O)c2ncsc2n(-c2ccc(OC)cc2)c1=O | > 500 µM
CCn1c(=O)c(C(=O)OC)c(O)c2ncsc21 | 1.23 µM
COC(=O)c1c(O)c2ncsc2n(C(C)C)c1=O | 11 µM
COC(=O)c1c(O)c2ncsc2n(-c2cccc(SC)c2)c1=O | > 500 µM
O=C(NCc1ccc(F)cc1)c1c(O)c2ncsc2n(-c2ccccc2)c1=O | 0.4 µM
COC(=O)c1c(O)c2ncsc2n(-c2cccc([N+](=O)[O-])c2)c1=O | > 500 µM
O=C(NCc1ccc(F)cc1)c1c(O)c2nc(Cc3ccc(F)cc3)sc2n(-c2ccccc2)c1=O | 4 µM
COC(=O)c1c(O)c2ncsc2n(-c2ccccc2)c1=O | > 500 µM
COC(=O)c1c(O)c2ncsc2[nH]c1=O | > 500 µM
O=C(NCc1ccc(F)cc1)c1c(O)c2ncsc2n(-c2cccc([N+](=O)[O-])c2)c1=O | 17 µM
CS(=O)(=O)c1cccc(-n2c(=O)c(C(=O)NCc3ccc(F)cc3)c(O)c3ncsc32)c1 | 0.93 µM
O=C(NCc1ccc(F)cc1)c1c(O)c2ncsc2n(-c2cccc(C(F)(F)F)c2)c1=O | 7 µM
COC(=O)c1c(O)c2nc(Cc3ccc(F)cc3)sc2n(-c2ccccc2)c1=O | 282 µM
CCn1c(=O)c(C(=O)NCc2ccc(F)cc2)c(O)c2ncsc21 | 0.03 µM
O=C(NCc1ccc(F)cc1)c1c(O)c2ncsc2[nH]c1=O | 1.5 µM
COc1ccc(Cn2c(=O)c(C(=O)NCc3ccc(F)cc3)c(O)c3ncsc32)cc1 | 4 µM
COC(=O)c1c(O)c2ncsc2n(-c2cccc(C(F)(F)F)c2)c1=O | > 500 µM
COC(=O)c1c(O)c2nc(Cc3ccc(F)cc3)sc2n(C)c1=O | 35 µM
Cn1c(=O)c(C(=O)NCc2ccc(F)cc2)c(O)c2ncsc21 | 0.7 µM
CC(C)n1c(=O)c(C(=O)NCc2ccc(F)cc2)c(O)c2ncsc21 | 0.19 µM
CSc1cccc(-n2c(=O)c(C(=O)NCc3ccc(F)cc3)c(O)c3ncsc32)c1 | 7 µM
Cn1c(=O)c(C(=O)NCc2ccc(F)cc2)c(O)c2nc(Cc3ccc(F)cc3)sc21 | 151 µM
C[S+]([O-])c1cccc(-n2c(=O)c(C(=O)NCc3ccc(F)cc3)c(O)c3ncsc32)c1 (stereo not drawn) | 2 µM
O=C(/C=C(\O)c1nc[nH]n1)c1ccc(Cc2ccc(F)cc2)o1 [S-1360] | 0.16 µM
